From PubChem BioAssay
Only some compounds are listed: those with a hit (about 4.9% of all), similar ones and a draw of the others.
STAT3 blocker = reduces IL-6 driven STAT3 reporter signal; AID 862; U3A cells, IL-6 STAT3-luciferase reporter, luminescence; host cell line lacks STAT1; inhibition, % at 5.5 µM; 190,000 compounds, 0.89% hits;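 active means inhibition above the mean inhibition across all screened compounds plus 3 SD, cut at about 44% in these data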;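 further: 0% = DMSO only wells and 100% = 100 µM nifuroxazide control wells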
STAT1 inh = STAT1 signaling inhibition; inhibition, % at 5.5 µM; NIH 3T3 STAT1-luciferase reporter, IFN-gamma, luminescence; 200,000 compounds, 0.35% hits; AID 920;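 active means inhibition above a set limit, the mean inhibition across all tested compounds plus 3 SD, cut at about 34% in these data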;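 further: 0% = IFN-gamma with DMSO and 100% = IFN-gamma with 300 µM nifuroxazide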
STAT1 act = STAT1 signaling activation; NIH 3T3 STAT1-luciferase reporter, IFN-gamma, luminescence; 100% = IFN-gamma alone, no compound; activation (% of control), % at 5.5 µM; 200,000 compounds, 2.6% hits; AID 932;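 active means activation above the screen-wide mean activation plus 3 SD, cut at about 130% in these data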;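 further: raw ratio to IFN-gamma control signal so 100% means no change and 0% no light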
NF-kB expr up = raises NF-kB expression in human neuronal cells; NF-kB reporter expression; stronger effect = higher value; fold change at 12.5 µM; 190,000 compounds, 1.6% hits; in the data active means fold change above about 3.3
APP 5'UTR act = APP 5'UTR luciferase reporter activation; activation, % at 2 µM; SH-SY5Y APP 5'UTR luciferase reporter, luminescence; zero percent = DMSO vehicle wells; 190,000 compounds, 1% hits;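 active means activation above a set limit, based on mean plus 3 SD of controls, cut at about 140% in these data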
STAT3 activator = activators of IL-6 induced STAT3 signaling. activation (% of control), % at 5.6 µM. 190,000 compounds, 0.91% hits. AID 871. U3A cells, IL-6 STAT3-luciferase reporter, luminescence; 100% = signal with IL-6 EC80 alone;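 active means activation above the screen-wide mean of compound activation plus 3 SD, cut at about 130% in these data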;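 further: 0% = background luminescence of wells with medium and substrate only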
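system = STAT3-luciferase reporter U3A cells | reagent = IL-6 stimulus at 33 ng/mL final | timing = 1 h compound pre-exposure, 6 h IL-6 stimulation, 37 °C | measured by = luminescence | evaluation = % activation versus median of IL-6-stimulated wells | control set = IL-6-only wells as 100% reference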
Active calls of the source: *; · = no result given.

SMILES	STAT3 blocker	STAT1 inh	STAT1 act	NF-kB expr up	APP 5'UTR act	STAT3 activator
C#CC(=O)N(c1ccc(OC)cc1OC)C(C(=O)NC1CCCC1)c1cccs1 (configuration not stated)	84*	88*	18	0.18	-15	29
c1ccc(Cc2cc(-c3ccccc3)on2)cc1	-15	-35	132*	1.9	33	115
COc1ccc(NC(=O)c2c(Cl)n(C)c3ccccc23)cc1	-36	-21	117	1.8	22	144*
Cc1csc(NC(=O)/C=C/c2ccc3c(c2)OCO3)n1	88*	44*	59	1.3	110	28
O=c1c2ccccc2nnn1COc1cccc2ccccc12	6	-35	130*	2.1	49	102
CN(Cc1ccccc1)c1ncnc2c1cnn2-c1ccccc1	19	-54	150*	4.7*	124	87
Cc1cc(/C=N/NC(N)=S)c(C)n1-c1ccc(Cl)c(Cl)c1	1	-16	114	7.8*	-6	97
Cc1c(CCO)c(=O)[nH]n1C(=O)c1ccc(F)cc1	5	1	99	1.6	37	106
CC1CCc2nc3sc4c(c3c(N)c2C1)CCCC4 (configuration not stated)	15	-24	122	1.6	31	94
Cc1cc(SCC(=O)N(C)C2CCS(=O)(=O)C2)nc2c(C)cccc12 (configuration not stated)	5	2	98	1	-16	101
CC1CCCC(NC(=O)COC(=O)[C@@H](NC(=O)c2ccco2)C(C)C)C1C (some centres not stated)	4	14	86	1.1	-20	101
CCOc1ccc(NC(=S)Nc2cc(C)[nH]n2)cc1	-1	-34	132*	·	15	106
Cc1ccc(OCC(=O)NNC(=O)C(=O)N2CCCC2)c(C)c1	32	15	86	1.1	-5	78
Cc1ccc(-c2noc(-c3ccccc3F)n2)cc1	11	-35	132*	6*	174*	98
O=c1c(Cl)c(N2CCCCC2)cnn1-c1nc2ccccc2[nH]1	103*	71*	35	0.44	97	13
CCOC(=O)COc1ccc2ccccc2c1/C=C/[N+](=O)[O-]	8	-2	102	2	-62	91
O=C(Cc1ccccc1)Nc1nc2ccccc2s1	-8	-32	125	7.1*	54	108
O=C(NCC1CCCO1)C(c1ccc(F)cc1)N(Cc1ccc2c(c1)OCO2)C(=O)c1ccc(CN2CCOCC2)o1 (configuration not stated)	10	1	98	1.1	-2	96
COc1ccc(CCN(C)C(=O)CSc2nnnn2C)cc1OC	9	-8	107	1	-10	94
COc1ccc(OC)c(NC(=O)Cn2c(CCC(=O)O)ccc2-c2ccccc2)c1	-37	-5	105	0.86	-11	134*
O=C(Nc1nc(=O)c2ccccc2s1)c1ccccc1	-28	-48	138*	3.6*	66	126
COc1ccc(OC(=O)c2ccncc2)cc1	6	0	100	1.2	-1	98
CCNC(=O)COC(=O)/C=C/c1ccccc1[N+](=O)[O-]	6	16	85	1	-9	92
Cc1ccc(-c2nc(-c3cccnc3)no2)cc1	29	-24	122	6.3*	105	78
CC(=O)Nc1nc2cc3c(cc2s1)OCO3	12	-16	115	2.2	57	97
SMILES	STAT3 blocker	STAT1 inh	STAT1 act	NF-kB expr up	APP 5'UTR act	STAT3 activator
CN(C)c1cnn(-c2ccccc2)c(=O)c1Cl	-10	-6	108	1.7	-2	106
COc1cc(/C=C/C(=O)c2ccccc2O)cc(OC)c1OC	-7	7	93	1.5	-5	107
COc1ccc(-c2nc3c(Br)c(N)c(Br)cc3o2)cc1	-88	-39	135*	1.7	113	178*
CCn1c(C)cc(C=C2C(=O)c3ccccc3C2=O)c1C	23	-25	122	3.4*	156*	84
Cc1ccc(NC(=S)N2CCCCC2CO)cc1C (configuration not stated)	6	-3	101	1.2	9	99
CCOC(=O)c1c(C)[nH]c(C(=O)COC(=O)CNC(=O)C2CCCCC2)c1C	-3	-39	136*	1.1	-10	107
Cc1cccc(NC(=O)CSc2nnc(-c3ccccc3C)o2)c1	27	-6	105	4.7*	151*	80
CCC(C)NC(=O)COc1ccccc1[N+](=O)[O-] (configuration not stated)	-3	-2	102	0.99	50	104
COc1ccc(-c2cn3cc(C(=O)NN)ccc3n2)cc1	42	-22	119	1.1	67	66
N/C(=N\OC(=O)c1ccc(Cl)c(Cl)c1)c1ccccn1	2	-35	131*	4.5*	140*	102
COc1ccc(-c2cn3cc([N+](=O)[O-])ccc3n2)cc1OC	29	-21	120	1.5	33	81
Cc1ccc2nc(-c3cccnc3)cc(C(=O)Nc3ccc(F)cc3C)c2c1	2	-2	99	0.88	6	102
Cc1cccc(Nc2nc(NCCCN3CCOCC3)nc(N)c2[N+](=O)[O-])c1	27	3	97	0.65	-10	79
Cc1ccc(-c2cc(C(F)(F)F)c(C#N)c(SCC(=O)O)n2)cc1	-39	0	98	1	4	135*
COc1ccc(S(=O)(=O)Nc2ccc(O)c3ccccc23)cc1	-37	2	99	0.73	-9	134*
c1ccc(-c2nccc(-c3ccc4c(c3)OCO4)n2)cc1	-33	-38	134*	2	47	130
O=C(/C=C/c1ccccc1Cl)c1ccc[nH]1	12	15	87	4.3*	53	94
CC1(C)CC(=O)C/C(=N/Nc2nc3ccccc3s2)C1	-13	-3	103	0.61	57	115
CC(C)(C)c1ccc(C(=O)NCc2ccccc2)cc1	-12	-23	119	2.4	58	114
O=C(Nc1cc(S(=O)(=O)N2CCCCC2)ccc1O)c1ccccc1NS(=O)(=O)c1ccc(F)c(F)c1	-9	3	97	0.96	5	103
NNC(=O)c1sccc1OCc1ccc(Cl)cc1Cl	13	6	93	1.1	8	95
O=C(N/N=C\c1ccc2c(c1)OCO2)c1ccco1	-7	-51	147*	2.4	97	102
COc1cc(C(c2c(C)[nH][nH]c2=O)c2c(C)[nH][nH]c2=O)ccc1OC(=O)c1cccc([N+](=O)[O-])c1	8	-6	106	1.3	1	97
CCOc1ccc(-c2cn3ccccc3n2)cc1	89*	53*	50	4.8*	207*	29
CCOc1cc(NC(=O)c2cccs2)c(OCC)cc1NC(=O)CCC(=O)NCC1CCCO1 (configuration not stated)	-7	8	92	1.1	-5	105
CCOC(=O)C1=C(NC(=S)NC(=O)c2ccccc2)c2ccccc2CC1(C)CC (configuration not stated)	-14	9	92	0.57	-16	117
c1c2c(cc3sc(N4CCOCC4)nc13)OCCO2	89*	51*	53	1	81	23
